Experimental data taken from ChEMBL document CHEMBL3046081, “Phytotoxic effect, uptake, and transformation of biochanin A in selected weed species” (J Agric Food Chem, 2012).
The source made the active and inactive calls. No cut-off for these calls is given here.

Key:
Shoot [1] = test: Drug metabolism in Echinochloa crus-galli (barnyard grass) shoot assessed as transformation to genistein at 400 uM after 14 days measured per gm of dry weight by LC-MS analysis; assay type: ADME; conditions: 336 h
Procedure, shortened: (§1)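 Pregerminated seeds, 14 per container, transplanted onto 0.5% agar medium containing biochanin A. Grown at 24 ± 1 °C under a 16 h light/8 h dark photoperiod and harvested 14 days after transplanting. Roots and shoots collected separately, blotted, washed twice, then freeze-dried. Tissue extracted by ASE at 40 °C and analysed by LC-ESI-MS against commercial standards. Two replicates per treatment.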

Shoot [2] = test: Drug metabolism in Echinochloa crus-galli (barnyard grass) shoot assessed as transformation to genistein at 20 uM after 14 days measured per gm of dry weight by LC-MS analysis; assay type: ADME; conditions: 336 h; procedure, shortened: as §1
Shoot [3] = test: Drug metabolism in Geranium molle shoot assessed as transformation to genistein at 400 uM after 14 days measured per gm of dry weight by LC-MS analysis; assay type: ADME; conditions: 336 h; procedure, shortened: as §1
Echinochloa crus-galli = test: Phytotoxicity against Echinochloa crus-galli (barnyard grass) assessed as root growth inhibition at 100 to 400 uM after 2 weeks by agar medium bioassay; assay type: functional, organism-based
Procedure, shortened: (§2)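 Agar bioassay with eight biochanin A doses (0–400 µM). Seeds were pregerminated 48 h at room temperature, then 10 seedlings were placed per Petri dish and grown 2 weeks at 24 ± 1 °C under a 16 h light/8 h dark cycle. […]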

Geranium molle = test: Phytotoxicity against Geranium molle assessed as root growth inhibition after 2 weeks by agar medium bioassay; assay type: functional, organism-based; conditions: 336 h
Procedure, shortened: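 Agar bioassay with eight biochanin A doses (0–400 µM). Seeds were pregerminated 48 h at room temperature, then 10 seedlings (1–2 mm radicle) were placed per Petri dish. Plants grew 2 weeks at 24 ± 1 °C under a 16 h light/8 h dark cycle. Root length was measured, and EC values were taken from a four-parameter log-logistic nonlinear regression fit.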

Shoot [4] = test: Drug metabolism in Silene noctiflora shoot assessed as transformation to sissotrin at 400 uM after 14 days measured per gm of dry weight by LC-MS analysis; assay type: ADME; conditions: 336 h
Procedure, shortened: (§3)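 Pregerminated seeds (14 per container) were grown on 20 mL 0.5% agar medium containing biochanin A, at 24 ± 1 °C with a 16 h light/8 h dark cycle. There were two replicates per treatment: 14 containers for S. noctiflora, 9 for G. molle and E. crus-galli. At 14 days, roots and shoots were harvested separately, washed, blotted and freeze-dried. Extraction was ASE at 40 °C, 1600 psi, 3 cycles. Analysis was LC-ESI-MS SIM against standards.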

Root [5] = test: Drug metabolism in Echinochloa crus-galli (barnyard grass) root assessed as transformation to sissotrin at 400 uM after 14 days measured per gm of dry weight by LC-MS analysis; assay type: ADME; conditions: 336 h; procedure, shortened: as §1
Shoot [6] = test: Drug metabolism in Silene noctiflora shoot assessed as transformation to genistein at 20 uM after 14 days measured per gm of dry weight by LC-MS analysis; assay type: ADME; conditions: 336 h; procedure, shortened: as §1
Root [7] = test: Drug metabolism in Echinochloa crus-galli (barnyard grass) root assessed as transformation to p-coumaric acid at 20 uM after 14 days measured per gm of dry weight by LC-MS analysis; assay type: ADME; conditions: 336 h; procedure, shortened: as §1
Root [8] = test: Drug metabolism in Echinochloa crus-galli (barnyard grass) root assessed as transformation to genistein at 400 uM after 14 days measured per gm of dry weight by LC-MS analysis; assay type: ADME; conditions: 336 h; procedure, shortened: as §1
Root [9] = test: Drug metabolism in Echinochloa crus-galli (barnyard grass) root assessed as transformation to genistein at 20 uM after 14 days measured per gm of dry weight by LC-MS analysis; assay type: ADME; conditions: 336 h; procedure, shortened: as §1
Root [10] = test: Drug metabolism in Geranium molle root assessed as transformation to genistein at 400 uM after 14 days measured per gm of dry weight by LC-MS analysis; assay type: ADME; conditions: 336 h; procedure, shortened: as §1
Root [11] = test: Drug metabolism in Geranium molle root assessed as transformation to genistein at 20 uM after 14 days measured per gm of dry weight by LC-MS analysis; assay type: ADME; conditions: 336 h; procedure, shortened: as §1
Shoot [12] = test: Drug metabolism in Echinochloa crus-galli (barnyard grass) shoot assessed as transformation to dihydrobiochanin A at 400 uM after 14 days measured per gm of dry weight by LC-MS analysis; assay type: ADME; conditions: 336 h; procedure, shortened: as §1
Shoot [13] = test: Drug metabolism in Geranium molle shoot assessed as transformation to dihydrobiochanin A at 400 uM after 14 days measured per gm of dry weight by LC-MS analysis; assay type: ADME; conditions: 336 h; procedure, shortened: as §1
Shoot [14] = test: Drug metabolism in Geranium molle shoot assessed as transformation to pratensein at 400 uM after 14 days measured per gm of dry weight by LC-MS analysis; assay type: ADME; conditions: 336 h; procedure, shortened: as §1
Shoot [15] = test: Drug metabolism in Echinochloa crus-galli (barnyard grass) shoot assessed as transformation to sissotrin at 400 uM after 14 days measured per gm of dry weight by LC-MS analysis; assay type: ADME; conditions: 336 h; procedure, shortened: as §1
Shoot [16] = test: Drug metabolism in Geranium molle shoot assessed as transformation to sissotrin at 400 uM after 14 days measured per gm of dry weight by LC-MS analysis; assay type: ADME; conditions: 336 h; procedure, shortened: as §1
Root [17] = test: Drug metabolism in Echinochloa crus-galli (barnyard grass) root assessed as transformation to dihydrobiochanin A at 20 uM after 14 days measured per gm of dry weight by LC-MS analysis; assay type: ADME; conditions: 336 h; procedure, shortened: as §1
Root [18] = test: Drug metabolism in Silene noctiflora root assessed as transformation to dihydrobiochanin A at 400 uM after 14 days measured per gm of dry weight by LC-MS analysis; assay type: ADME; conditions: 336 h; procedure, shortened: as §1
Shoot [19] = test: Drug uptake in Echinochloa crus-galli (barnyard grass) shoot at 400 uM after 14 days measured per gm of dry weight by LC-MS analysis; assay type: ADME; conditions: 336 h; procedure, shortened: as §3
Shoot [20] = test: Drug uptake in Geranium molle shoot at 400 uM after 14 days measured per gm of dry weight by LC-MS analysis; assay type: ADME; conditions: 336 h; procedure, shortened: as §3
Shoot [21] = test: Drug uptake in Geranium molle shoot at 20 uM after 14 days measured per gm of dry weight by LC-MS analysis; assay type: ADME; conditions: 336 h; procedure, shortened: as §3
Shoot [22] = test: Drug uptake in Silene noctiflora shoot at 20 uM after 14 days measured per gm of dry weight by LC-MS analysis; assay type: ADME; conditions: 336 h; procedure, shortened: as §3
Root [23] = test: Drug uptake in Echinochloa crus-galli (barnyard grass) root at 400 uM after 14 days measured per gm of dry weight by LC-MS analysis; assay type: ADME; conditions: 336 h; procedure, shortened: as §3
Root [24] = test: Drug uptake in Geranium molle root at 400 uM after 14 days measured per gm of dry weight by LC-MS analysis; assay type: ADME; conditions: 336 h; procedure, shortened: as §3
Root [25] = test: Drug uptake in Silene noctiflora root at 400 uM after 14 days measured per gm of dry weight by LC-MS analysis; assay type: ADME; conditions: 336 h; procedure, shortened: as §3
Root [26] = test: Drug uptake in Silene noctiflora root at 20 uM after 14 days measured per gm of dry weight by LC-MS analysis; assay type: ADME; conditions: 336 h; procedure, shortened: as §3
Lolium perenne = test: Phytotoxicity against Lolium perenne (perennial ryegrass) assessed as root growth inhibition at 100 to 400 uM after 2 weeks by agar medium bioassay; assay type: functional, organism-based; procedure, shortened: as §2
Root [27] = test: Drug metabolism in Echinochloa crus-galli (barnyard grass) root assessed as transformation to pratensein at 20 uM after 14 days measured per gm of dry weight by LC-MS analysis; assay type: ADME; conditions: 336 h; procedure, shortened: as §1
Root [28] = test: Drug metabolism in Geranium molle root assessed as transformation to pratensein at 20 uM after 14 days measured per gm of dry weight by LC-MS analysis; assay type: ADME; conditions: 336 h; procedure, shortened: as §1
Leaf = test: Drug recovery in leaf of Secale cereale (rye) at 5 ng/g by LC-MS analysis

COc1ccc(-c2coc3cc(O)cc(O)c3c2=O)cc1 [BIOCHANIN]
Drug metabolism (Shoot [1]): 0.2 µmol | Drug metabolism (Shoot [2]): 0.28 µmol | Drug metabolism (Shoot [3]): 0.12 µmol | Activity (Echinochloa crus-galli): inactive | EC25 (Geranium molle): > 400 µM | EC50 (Geranium molle): > 400 µM | Drug metabolism (Shoot [4]): 4.34 µmol | Drug metabolism (Root [5]): 1 µmol | Drug metabolism (Shoot [6]): 0.24 µmol | Drug metabolism (Root [7]): 0.15 µmol | Drug metabolism (Root [8]): 0.12 µmol | Drug metabolism (Root [9]): 0.07 µmol | Drug metabolism (Root [10]): 0.08 µmol | Drug metabolism (Root [11]): 0.05 µmol | Drug metabolism (Shoot [12]): 0.27 µmol | Drug metabolism (Shoot [13]): 0.02 µmol | Drug metabolism (Shoot [14]): 0.05 µmol | Drug metabolism (Shoot [15]): 0 µmol | Drug metabolism (Shoot [16]): 2.41 µmol | Drug metabolism (Root [17]): 0.05 µmol | Drug metabolism (Root [18]): 0.07 µmol | Drug uptake (Shoot [19]): 0.67 µmol | Drug uptake (Shoot [20]): 1.13 µmol | Drug uptake (Shoot [21]): 1 µmol | Drug uptake (Shoot [22]): 0.76 µmol | Drug uptake (Root [23]): 2.13 µmol | Drug uptake (Root [24]): 11.46 µmol | Drug uptake (Root [25]): 4.54 µmol | Drug uptake (Root [26]): 4.65 µmol | Activity (Lolium perenne): inactive | Drug metabolism (Root [27]): 0.38 µmol | Drug metabolism (Root [28]): 0.66 µmol | Drug recovery (Leaf): 93%
